PHOSPHO1 block – PHOSPHO1 (human) inhibition; Q8TCT1; recombinant PHOSPHO1, absorbance phosphatase assay; inhibition, % at 13.3 µM; 290,000 tested, 1.1% active; in the data active = inhibition above about 60%
hERG protect – hERG (human) protection from proarrhythmic block | Q12809 | CHO-hERG, FluxOR thallium flux, dofetilide IC70 present | activation (rescue from dofetilide block), less the hit threshold, % at 10 µM | 310,000 tested, 0.51% active;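 active = activation above the mean of controls blocked by dofetilide plus 5 SD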;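 note: thallium influx through hERG after potassium depolarization seen as dye fluorescence rise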
KCNQ1 inh – inhibitors of human KCNQ1 potassium channel. P51787. CHO-K1 KCNQ1, FluxOR thallium flux fluorescence; hits give high values. B-score at 10 µM. 310,000 tested, 1.3% active. AID 2642;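 active = compounds whose thallium flux B-score, printed positive for inhibition, exceeds three library SD while starting fluorescence stays within three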;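 note: channel opened by potassium depolarization with thallium stimulus after 20 min compound exposure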
KCNK9 block – human KCNK9 channel inhibition; B-score at 10 µM; HEK293 KCNK9, FluxOR thallium flux fluorescence; hits give low values; Q9NPC2; 310,000 tested, 1.2% active;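 active = ratio B-score over 3 SD below the library mean, with starting fluorescence within 5 SD of its mean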;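 note: negative B-score means less thallium flux so channel inhibition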
KCNK3 block – human KCNK3 channel inhibition, primary screen. O14649. CHO-KCNK3 thallium flux, FluxOR fluorescence; hits give low values. B-score at 10 µM. 340,000 tested, 0.84% active;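 active = B-score under library mean minus 4 SD, starting fluorescence ratio at most library mean plus 5 SD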;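 note: more negative B-score means stronger inhibition of thallium flux through KCNK3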
KCNQ1 pot – potentiators or activators of human KCNQ1 potassium channel | P51787 | CHO-K1 KCNQ1, thallium flux FluxOR fluorescence; hits give high values | B-score at 10 µM | 310,000 tested, 0.35% active;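 active = fluorescence ratio B-score, a plate-corrected score, at least three library SD, with initial intensity B-score within 5 SD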
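Assay system: CHO-K1 cells stably expressing KCNQ1; Medium: assay buffer with matched DMSO; Also added: K+/Tl+ depolarizing stimulus; Dosing: single dose; Timing: dye 90 min, compound 20 min, room temperature; Measured by: kinetic FluxOR thallium fluorescence, 10-s 1-Hz baseline, 110-s post-stimulus read; Read-out: peak-minus-minimum fluorescence over initial fluorescence, negative-control normalized, B-scored.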
KCNQ1 block val – reconfirmed blocker of the human KCNQ1 potassium channel. 1,600 tested, 93% active. shares compounds with KCNQ1 inh. KCNQ1 cell line, FluxOR thallium flux fluorescence. inhibition, % at 10 µM;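 active = primary screen active, with duplicate mean exceeding buffer control mean plus 3 SD of buffer wells, cut at about 28% in these data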
CHO Tl flux – counter-screen for KCNQ1 inhibitors: effect in parental CHO cells | shares compounds with KCNQ1 inh | parental CHO-K1, FluxOR thallium flux fluorescence ratio; hits give low values; zero means no signal rise above baseline | fluorescence ratio (Tl flux) at 10 µM | 1,600 tested, 21% active;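 active = mean of duplicate thallium-flux fluorescence ratios in parental host cells more than 5 SD below the buffer control mean, cut at about 0.38 in these data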;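 note: ratio is peak minus minimum fluorescence divided by baseline fluorescence; actives read low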
KCNQ1 ephys val – human KCNQ1 inhibition validated by electrophysiology; shares compounds with KCNQ1 inh; KCNQ1-CHO cells, automated patch clamp current; calls only at 10 µM; 490 tested, 20% active; AID 624120;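 active = KCNQ1 current drop exceeding 3 SD of negative control wells, seen in both duplicate runs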;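 note: steady state current during a 2 s step from -80 to +40 mV; negative values mean current inhibition and positive values mean potentiation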
KCNQ2 spec – selectivity of KCNQ1 inhibitors: inhibition of rat KCNQ2 channel; shares compounds with KCNQ1 inh; KCNQ2 cells, FluxOR thallium flux fluorescence; inhibition, % at 10 µM; 1,600 tested, 71% active;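 active = mean percent inhibition of the KCNQ2 thallium signal more than 5 SD above the buffer-only control wells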;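 note: KCNQ2 expressed in CHO cells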
Target sequence (O88943 whole entry, looked up): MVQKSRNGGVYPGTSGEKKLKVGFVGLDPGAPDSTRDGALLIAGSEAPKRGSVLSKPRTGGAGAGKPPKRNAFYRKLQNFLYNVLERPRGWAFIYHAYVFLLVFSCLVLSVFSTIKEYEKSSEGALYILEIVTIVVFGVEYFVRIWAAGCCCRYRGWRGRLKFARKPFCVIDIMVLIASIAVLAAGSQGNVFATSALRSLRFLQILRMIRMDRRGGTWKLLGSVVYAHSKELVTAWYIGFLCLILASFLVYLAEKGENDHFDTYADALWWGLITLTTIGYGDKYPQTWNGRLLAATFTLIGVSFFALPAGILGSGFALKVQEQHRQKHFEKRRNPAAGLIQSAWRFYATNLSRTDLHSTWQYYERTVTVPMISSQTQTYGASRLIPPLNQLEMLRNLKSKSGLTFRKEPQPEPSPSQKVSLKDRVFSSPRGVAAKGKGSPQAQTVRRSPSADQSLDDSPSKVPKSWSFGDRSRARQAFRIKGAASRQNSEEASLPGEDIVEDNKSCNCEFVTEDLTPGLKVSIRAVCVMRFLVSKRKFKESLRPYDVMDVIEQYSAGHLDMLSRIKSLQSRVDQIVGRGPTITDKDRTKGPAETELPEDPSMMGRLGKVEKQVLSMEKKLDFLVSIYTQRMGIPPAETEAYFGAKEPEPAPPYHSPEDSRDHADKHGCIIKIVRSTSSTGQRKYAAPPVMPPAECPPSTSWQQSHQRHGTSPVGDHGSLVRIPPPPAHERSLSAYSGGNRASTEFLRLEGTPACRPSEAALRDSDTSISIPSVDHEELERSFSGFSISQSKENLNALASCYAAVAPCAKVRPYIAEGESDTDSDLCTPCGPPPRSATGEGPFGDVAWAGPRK
KCNQ1 KCNE1 spec – KCNQ1 inhibitor that also blocks human KCNQ1/KCNE1 channel; 1,600 tested, 77% active; inhibition, % at 10 µM; KCNQ1/KCNE1 cells, FluxOR thallium flux fluorescence; shares compounds with KCNQ1 inh;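 active = mean percent inhibition of duplicate wells above the buffer-only control mean plus 3 SD of those controls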
Large screens that a line does not name were inactive (follow-up assays come after a bar, where shown). In the library only some 4% were active in any assay of this set; here they are far more common.

FC(F)(F)c1nc(SCc2ccc(Cl)cc2Cl)n[nH]1	KCNQ1 inh 6 | KCNQ1 block val inactive | CHO Tl flux inactive | KCNQ2 spec inactive | KCNQ1 KCNE1 spec inactive
O=C(NC1CCCCCC1)c1ccc(Br)o1	none
COc1cc(NC(=S)NC(=O)c2ccccc2F)ccc1NC(=O)c1cccs1	none
COc1cc(OC)cc(C(=O)Nc2ccc(-c3nc4ccccc4o3)cc2)c1	KCNQ1 inh 10 | KCNQ1 block val 129.5 | CHO Tl flux inactive | KCNQ1 ephys val inactive | KCNQ2 spec 89.0% | KCNQ1 KCNE1 spec 69.0%
CCCn1c2c(c(O)c(C(=O)Nc3ccc(OC)cc3)c1=O)CCCC2	KCNQ1 inh 7 | KCNQ1 block val 94 | CHO Tl flux inactive | KCNQ1 ephys val inactive | KCNQ2 spec 78% | KCNQ1 KCNE1 spec 104%
CCCSc1nnc(NC(=O)Nc2ccc(F)cc2)s1	KCNQ1 inh 8 | KCNQ1 block val 49.5 | CHO Tl flux inactive | KCNQ2 spec 60.3% | KCNQ1 KCNE1 spec 37.0%
CCCc1cc(C(=O)N2CCCC(N3CCN(c4ccccc4F)CC3)C2)n(C)n1 (stereo unspecified)	none
CC(C)(C)c1ccc(S(=O)(=O)/N=C2\C=C(NS(=O)(=O)c3ccccc3)C(=O)c3ccccc32)cc1	KCNQ1 inh 8, KCNK9 block -7 | KCNQ1 block val 69.5 | CHO Tl flux inactive | KCNQ2 spec 77.3% | KCNQ1 KCNE1 spec 141.5%
Cc1csc(NC(=O)c2sc3nc(-c4cccs4)ccc3c2N)n1	KCNQ1 inh 16 (no result: KCNK3 block) | KCNQ1 block val 123.5 | CHO Tl flux 0.244 | KCNQ2 spec inactive | KCNQ1 KCNE1 spec inactive
O=C(Nc1cccc(F)c1)OC(CN1CCCCC1)C(F)(F)F (stereo unspecified)	KCNQ1 inh 7 | KCNQ1 block val 80.0 | CHO Tl flux inactive | KCNQ2 spec 81.3% | KCNQ1 KCNE1 spec 106.0%
Cc1ccc(OCC(=O)Nc2ccccc2N2CCCC2)c(C)c1	none
COC(=O)c1c(NC(=O)CC2SCC(C(=O)OC)NC2=O)sc2c1CCCC2 (stereo unspecified)	none
CCC(=O)N1CCN(c2ccc(OC)cc2[N+](=O)[O-])CC1	none
CCN(CC)c1ccc(/C=C2\C(=O)N(c3nnc(C)c(=O)[nH]3)N=C2C)cc1	none
Cc1nc(-c2cc(-c3nc(-c4ccc(C(C)(C)C)cc4)no3)no2)cs1	none
Cc1cccc(N2CCN(C(=O)c3noc4c3COc3ccc(C)cc3-4)CC2C)c1 (stereo unspecified)	KCNQ1 inh 10 | KCNQ1 block val 88.0 | CHO Tl flux inactive | KCNQ2 spec 98.0% | KCNQ1 KCNE1 spec 112.5%
O=C(CSc1nc2ccccc2n1CCc1ccccc1)NC1CC1	none
c1ccc2c(c1)OCC(CNc1ncnc3sccc13)O2 (stereo unspecified)	KCNQ1 inh 12 | KCNQ1 block val 106.5 | CHO Tl flux inactive | KCNQ2 spec 97.0% | KCNQ1 KCNE1 spec 104.5%
N#Cc1ccc(NC(=O)Nc2ccc(Cl)cc2)cc1	KCNQ1 inh 6 | KCNQ1 block val inactive | CHO Tl flux inactive | KCNQ2 spec inactive | KCNQ1 KCNE1 spec inactive
CCOC(=O)c1cnc(-n2nc(C)cc2C)nc1NC1CCCCC1	KCNQ1 inh 11 | KCNQ1 block val 76.0 | CHO Tl flux inactive | KCNQ2 spec 108.0% | KCNQ1 KCNE1 spec 107.0%
COc1ccc(C2NS(=O)(=O)OCC2C)cc1 (stereo unspecified)	none

Bioassay records from PubChem BioAssay.
